Results: ChEMBL document CHEMBL4376835, “Discovery of Nonpungent Transient Receptor Potential Vanilloid 1 (TRPV1) Agonist as Strong Topical Analgesic” (J Med Chem, 2020)
Active and inactive are the calls of the source.

Columns and labels:
Rattus norvegicus [1] = experiment: (§1) Analgesic activity against L5/L6 spinal nerve ligation-induced neuropathic pain Sprague-Dawley rat model assessed as maximal decrease in neuropathic pain by measuring increase in paw withdrawal threshold in response to von frey filament at 1 to 4 mg/kg, sc compound administered at day 14 after ligation and measured at 30 mins after drug dosing by up and down method; assay type: functional, organism-based
In short: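 Rats with spinal nerve ligation were dosed s.c. Paw withdrawal threshold measured with von Frey filaments up to 1.5 h after dosing. Mean±SEM, n=7-8, compared with vehicle.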

[2] = Genotoxicity in Salmonella typhimurium TA97 incubated for 48 hrs by Ames test; assay type: toxicity; settings: salmonella enterica subsp. enterica serovar typhimurium
Rattus norvegicus [3] = experiment: as §1, with “as” for “as maximal”, “at 5” for “at 1”, “to 10” for “to 4”, “mg/kg, ip” for “mg/kg, sc”, “measured up to 1.5 hrs” for “measured at 30 mins”, “method relative to control” for “method”; assay type: functional
In short: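 Rat spinal nerve ligation model of neuropathic pain. Compound was given i.p. at 1, 2, 5 or 10 mg/kg; a gabapentin 65 mg/kg i.p. arm and a saline i.p. arm were run alongside. Von Frey withdrawal thresholds were taken pre-surgery and on days 1, 7 and 14, then at 0.5, 1 and 1.5 h post-dose. Mean±SEM, n=7-8.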

[4] = target: Transient receptor potential cation channel subfamily V member 1 (Rattus norvegicus, UniProt O35433); experiment: Agonist activity at rat TRPV1 expressed in CHO cells assessed as increase in 45Ca2+ uptake incubated for 5 mins by liquid scintillation counting method; assay type: cell-based
Sequence of Transient receptor potential cation channel subfamily V member 1 (Rattus norvegicus, UniProt O35433) (O35433 whole entry): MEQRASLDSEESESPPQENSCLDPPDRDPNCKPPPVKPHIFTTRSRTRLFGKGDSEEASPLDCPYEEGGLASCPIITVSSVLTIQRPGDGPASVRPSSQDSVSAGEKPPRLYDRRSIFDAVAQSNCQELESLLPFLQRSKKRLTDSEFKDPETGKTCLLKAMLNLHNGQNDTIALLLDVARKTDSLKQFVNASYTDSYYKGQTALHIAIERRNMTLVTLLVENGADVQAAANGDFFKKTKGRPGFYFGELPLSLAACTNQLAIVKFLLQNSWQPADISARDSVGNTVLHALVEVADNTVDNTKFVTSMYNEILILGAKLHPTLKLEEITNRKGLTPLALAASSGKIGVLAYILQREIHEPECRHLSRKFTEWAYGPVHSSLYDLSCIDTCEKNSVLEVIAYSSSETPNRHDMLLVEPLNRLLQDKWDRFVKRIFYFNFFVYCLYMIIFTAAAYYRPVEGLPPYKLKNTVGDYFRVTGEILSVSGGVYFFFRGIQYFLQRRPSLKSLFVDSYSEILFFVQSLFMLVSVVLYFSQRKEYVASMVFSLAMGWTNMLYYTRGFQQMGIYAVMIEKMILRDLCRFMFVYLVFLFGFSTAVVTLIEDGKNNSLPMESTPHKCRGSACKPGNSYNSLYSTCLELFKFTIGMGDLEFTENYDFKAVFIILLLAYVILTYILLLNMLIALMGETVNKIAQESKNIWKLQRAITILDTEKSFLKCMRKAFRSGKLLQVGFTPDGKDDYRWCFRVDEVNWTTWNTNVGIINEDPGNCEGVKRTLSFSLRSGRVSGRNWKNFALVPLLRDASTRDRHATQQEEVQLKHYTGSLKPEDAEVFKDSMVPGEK
In short: (§2)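 Human or rat TRPV1 heterologously expressed in CHO cells; agonism read as 45Ca2+ uptake, run as previously described. Values are the mean of at least three experiments.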

[5] = target: Transient receptor potential cation channel subfamily M member 8 (Mus musculus) (UniProt Q8R4D5); experiment: Agonist activity at mouse TRPM8 expressed in HEK293 cells assessed as increase in calcium influx at 0.3 to 30 uM incubated for 1 min by Fluo-4-AM dye based FLIPR assay; assay type: cell-based
Sequence of Transient receptor potential cation channel subfamily M member 8 (Mus musculus) (Q8R4D5 whole entry): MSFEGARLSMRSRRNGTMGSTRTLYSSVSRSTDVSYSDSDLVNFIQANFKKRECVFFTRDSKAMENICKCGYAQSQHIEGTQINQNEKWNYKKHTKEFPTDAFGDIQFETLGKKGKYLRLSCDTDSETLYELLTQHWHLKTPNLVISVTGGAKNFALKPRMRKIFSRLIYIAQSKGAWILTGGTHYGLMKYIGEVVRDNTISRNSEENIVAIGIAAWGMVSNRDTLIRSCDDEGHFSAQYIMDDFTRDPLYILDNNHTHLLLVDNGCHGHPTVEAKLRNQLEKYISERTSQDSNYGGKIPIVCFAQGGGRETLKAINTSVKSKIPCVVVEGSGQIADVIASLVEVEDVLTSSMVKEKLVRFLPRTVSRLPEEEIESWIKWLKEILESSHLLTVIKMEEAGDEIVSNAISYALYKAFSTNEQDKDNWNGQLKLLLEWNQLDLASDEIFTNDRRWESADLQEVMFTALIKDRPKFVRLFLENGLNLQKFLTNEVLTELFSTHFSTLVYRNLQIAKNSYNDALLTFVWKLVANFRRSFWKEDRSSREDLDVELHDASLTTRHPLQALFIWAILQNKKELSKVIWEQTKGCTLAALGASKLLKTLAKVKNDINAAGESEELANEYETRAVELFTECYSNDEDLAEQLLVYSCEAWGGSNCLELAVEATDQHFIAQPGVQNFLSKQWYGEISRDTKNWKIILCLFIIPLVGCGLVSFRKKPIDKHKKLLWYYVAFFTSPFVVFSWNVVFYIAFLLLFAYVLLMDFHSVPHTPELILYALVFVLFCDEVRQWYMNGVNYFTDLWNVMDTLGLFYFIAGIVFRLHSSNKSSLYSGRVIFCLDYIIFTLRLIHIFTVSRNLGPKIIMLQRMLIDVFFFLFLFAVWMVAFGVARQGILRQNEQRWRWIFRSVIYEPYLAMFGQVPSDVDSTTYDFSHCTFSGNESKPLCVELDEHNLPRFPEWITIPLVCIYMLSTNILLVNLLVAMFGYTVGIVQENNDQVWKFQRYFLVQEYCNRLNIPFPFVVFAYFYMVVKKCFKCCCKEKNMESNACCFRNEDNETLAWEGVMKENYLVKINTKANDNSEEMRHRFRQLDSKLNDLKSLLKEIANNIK
In short: (§3)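 Cells individually transfected with a single TRP channel (TRPV1, hTRPA1, mTRPA1, mTRPV3 or mTRPM8). Intracellular calcium influx recorded by FLIPR after the test compound was applied. Each cell type was also challenged with an agonist suited to its own TRP channel.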

[6] = Genotoxicity in Salmonella typhimurium TA1535 incubated for 48 hrs by Ames test; assay type: toxicity; settings: salmonella enterica subsp. enterica serovar typhimurium
[7] = Genotoxicity in Salmonella typhimurium TA102 incubated for 48 hrs in presence of rat S9 by Ames test; assay type: toxicity, subcellular; settings: salmonella enterica subsp. enterica serovar typhimurium, s9, 48 h
[8] = Toxicity in ip dosed ICR mouse administered as single dose; assay type: organism-based; settings: in vivo
Mus musculus [9] = experiment: Induction of hypothermia in ICR mouse assessed as decrease in body temperature at 0.5 mg/kg, ip coadministered with capsaicin and measured for 7 hrs; assay type: functional, organism-based
[10] = Genotoxicity in Salmonella typhimurium TA102 incubated for 48 hrs by Ames test; assay type: toxicity; settings: salmonella enterica subsp. enterica serovar typhimurium
[11] = Genotoxicity in Salmonella typhimurium TA100 incubated for 48 hrs in presence of rat S9 by Ames test; assay type: toxicity, subcellular; settings: salmonella enterica subsp. enterica serovar typhimurium, s9, 48 h
[12] = Genotoxicity in Salmonella typhimurium TA1538 incubated for 48 hrs in presence of rat S9 by Ames test; assay type: toxicity, subcellular; settings: salmonella enterica subsp. enterica serovar typhimurium, s9, 48 h
Mus musculus [13] = experiment: Analgesic activity against formalin-induced nociception ICR mouse model assessed as reduction in pain behaviour by measuring less licking of formalin injected hind paw at 1 mg/kg, ip pretreated with compound 30 mins prior to formalin induction measured during second phase (20-30 mins after formalin injection) by formalin test; assay type: functional
In short: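 Mice were dosed i.p. with 0.1–10 mg/kg, with vehicle and gabapentin (50, 100 mg/kg i.p.) arms. 2% formalin was injected into the dorsal hindpaw, and paw-licking time was recorded for the first phase (5 min) and the second phase (20–30 min). ED50 was taken from the dose–response. Mean±SEM, n=8.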

[14] = target: Transient receptor potential cation channel subfamily V member 1 (Rattus norvegicus) (UniProt O35433); experiment: Partial agonist activity at rat TRPV1 expressed in CHO cells assessed as maximal increase in 45Ca2+ uptake incubated for 5 mins by liquid scintillation counting method relative to capsaicin; assay type: cell-based
Sequence of Transient receptor potential cation channel subfamily V member 1 (Rattus norvegicus) (O35433 whole entry): as the sequence (O35433 whole entry) above
In short: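 Human or rat TRPV1 heterologously expressed in CHO cells; functional agonism read as 45Ca2+ uptake. Values are means of at least three experiments.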

[15] = target: T1, Transient receptor potential cation channel subfamily V member 1 (Homo sapiens, UniProt Q8NER1); experiment: Agonist activity at human TRPV1 expressed in HEK293 cells assessed as increase in calcium influx at 0.3 to 30 uM incubated for 1 min by Fluo-4-AM dye based FLIPR assay; assay type: cell-based; in short: as §3
T1 sequence (Q8NER1 whole entry): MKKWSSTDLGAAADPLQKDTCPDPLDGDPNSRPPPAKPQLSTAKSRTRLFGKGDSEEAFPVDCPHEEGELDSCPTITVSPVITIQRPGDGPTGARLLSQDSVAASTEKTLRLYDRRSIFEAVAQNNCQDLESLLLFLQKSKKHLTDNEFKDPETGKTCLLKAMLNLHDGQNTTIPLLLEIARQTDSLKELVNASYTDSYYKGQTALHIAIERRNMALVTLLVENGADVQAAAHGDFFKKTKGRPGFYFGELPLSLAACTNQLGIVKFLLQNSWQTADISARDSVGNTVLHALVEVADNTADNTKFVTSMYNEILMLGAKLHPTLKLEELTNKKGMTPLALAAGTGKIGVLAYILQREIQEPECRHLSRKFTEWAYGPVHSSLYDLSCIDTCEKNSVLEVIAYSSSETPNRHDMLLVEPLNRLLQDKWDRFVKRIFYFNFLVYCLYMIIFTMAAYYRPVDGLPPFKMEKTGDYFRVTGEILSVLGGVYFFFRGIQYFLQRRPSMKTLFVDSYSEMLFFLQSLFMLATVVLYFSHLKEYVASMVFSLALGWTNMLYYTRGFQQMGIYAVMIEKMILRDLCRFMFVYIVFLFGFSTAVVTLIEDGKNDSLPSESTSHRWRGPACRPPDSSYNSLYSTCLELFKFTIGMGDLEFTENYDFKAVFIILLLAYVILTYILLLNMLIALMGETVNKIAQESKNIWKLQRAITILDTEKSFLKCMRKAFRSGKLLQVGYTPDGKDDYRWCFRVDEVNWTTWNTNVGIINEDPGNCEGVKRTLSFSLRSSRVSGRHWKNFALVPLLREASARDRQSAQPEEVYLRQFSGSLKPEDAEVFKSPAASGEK

[16] = target: T1, Transient receptor potential cation channel subfamily V member 1; experiment: Displacement of [3H]-RTX from human TRPV1 expressed in CHO cells incubated for 60 mins by radioligand competition assay based scintillation counting method; assay type: cell-based
[17] = Systemic drug absorption in porcine skin assessed as drug accumulation in acceptor Franz cell applied topically as carbopol-gel with 1% formulation measured for 8 hrs by Franz diffusion cell based in vitro transdermal delivery test; assay type: ADME, tissue-based, Sus scrofa, Zone of skin; settings: pig
[18] = Genotoxicity in Salmonella typhimurium TA98 incubated for 48 hrs in presence of rat S9 by Ames test; assay type: toxicity, subcellular; settings: salmonella enterica subsp. enterica serovar typhimurium, s9, 48 h
[19] = Genotoxicity in Salmonella typhimurium TA104 incubated for 48 hrs by Ames test; assay type: toxicity; settings: salmonella enterica subsp. enterica serovar typhimurium
[20] = Genotoxicity in Salmonella typhimurium TA1538 incubated for 48 hrs by Ames test; assay type: toxicity; settings: salmonella enterica subsp. enterica serovar typhimurium
Mus musculus [21] = experiment: Induction of hypothermia in ip dosed ICR mouse assessed as decrease in body temperature measured for 7 hrs; assay type: functional, organism-based
[22] = Genotoxicity in CHO-WBLT cells assessed as chromosomal aberration incubated for 6 hrs in presence of rat S9 by Q-banding technique; assay type: toxicity, subcellular, Cricetulus griseus; settings: chinese hamster, s9, 6 h
[23] = Genotoxicity in Salmonella typhimurium TA104 incubated for 48 hrs in presence of rat S9 by Ames test; assay type: toxicity, subcellular; settings: salmonella enterica subsp. enterica serovar typhimurium, s9, 48 h
[24] = target: T1, Transient receptor potential cation channel subfamily V member 1; experiment: Agonist activity at human TRPV1 expressed in CHO cells assessed as increase in 45Ca2+ uptake incubated for 5 mins by liquid scintillation counting method; assay type: cell-based; in short: as §2
Mus musculus [25] = experiment: Antiallodynic activity against capsaicin-induced mechanical allodynia ICR mouse model assessed as inhibition of mechanical hyperalgesia administered topically 30 mins before capsaicin injection and measured over 5 mins; assay type: functional, organism-based
[26] = Toxicity in po dosed ICR mouse administered as single dose; assay type: organism-based; settings: in vivo
[27] = Genotoxicity in Salmonella typhimurium TA1535 incubated for 48 hrs in presence of rat S9 by Ames test; assay type: toxicity, subcellular; settings: salmonella enterica subsp. enterica serovar typhimurium, s9, 48 h
[28] = Drug uptake in porcine skin assessed as dermal accumulation applied topically as carbopol-gel with 1% formulation measured for 8 hrs by Franz diffusion cell based in vitro transdermal delivery test; assay type: ADME, tissue-based, Sus scrofa, Zone of skin; settings: pig
[29] = target: T1, Transient receptor potential cation channel subfamily V member 1; experiment: Potency index, ratio of EC50 of capsaicin to EC50 of compound for agonist activity at human TRPV1 expressed in CHO cells assessed as increase in 45Ca2+ uptake incubated for 5 mins by liquid scintillation counting method; assay type: cell-based
[30] = Toxicity in Sprague-Dawley rat assessed as pathological problems administered topically daily for 4 weeks; settings: in vivo, topical_or_ocular, 672 h
In short: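 Rats given daily topical application for 4 weeks, then examined for pathological findings.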

[31] = Genotoxicity in CHO-WBLT cells assessed as chromosomal aberration incubated for 6 hrs in presence of rat S9 by laser scan cytometry; assay type: toxicity, subcellular, Cricetulus griseus; settings: chinese hamster, s9, 6 h
[32] = Genotoxicity in CHL/IU cells by chromosomal aberration assay; assay type: toxicity, cell-based, Cricetulus griseus; settings: chinese hamster
[33] = Genotoxicity in Salmonella typhimurium TA1537 incubated for 48 hrs in presence of rat S9 by Ames test; assay type: toxicity, subcellular; settings: salmonella enterica subsp. enterica serovar typhimurium, s9, 48 h
[34] = target: T1, Transient receptor potential cation channel subfamily V member 1; experiment: Potency index, ratio of Ki of capsaicin to Ki for displacement of [3H]RTX from human TRPV1 expressed in CHO cells incubated for 60 mins by scintillation counting method; assay type: cell-based

CC(C)(C)c1nc(-c2cccc(Cl)c2)c(CNC(=O)Nc2ccc(CO)c(F)c2)s1
Activity (Rattus norvegicus [1]): Active
Activity [2]: Non-Toxic
MPE (Rattus norvegicus [3]): 100%
EC50 [4]: 93 nM
Activity [5]: inactive
Activity [6]: Non-Toxic
Activity [7]: Non-Toxic
LD50 [8]: > 200 mg/kg
Activity (Mus musculus [9]): Active
Activity [10]: Non-Toxic
Activity [11]: Non-Toxic
Activity [12]: Non-Toxic
MPE (Mus musculus [13]): 100%
Activity [14]: 50 to 60%
Activity [15]: Active
Ki [16]: 11.4 nM
Drug absorption [17]: Not Active
Activity [18]: Non-Toxic
Activity [19]: Non-Toxic
Activity [20]: Non-Toxic
Activity (Mus musculus [21]): Dose-dependent effect
Activity [22]: Non-Toxic
Activity [23]: Non-Toxic
EC50 [24]: 5.05 nM
Activity (Mus musculus [25]): Dose-dependent effect
LD50 [26]: > 2000 mg/kg
Activity [27]: Non-Toxic
Drug uptake [28]: Active
Ratio EC50 [29]: 5
Activity [30]: Non-Toxic
Activity [31]: Non-Toxic
Activity [32]: Non-Toxic
Activity [33]: Non-Toxic
Ratio Ki [34]: 80
